Laboratory results published in ChEMBL document CHEMBL5724801, “EUbOPEN Chemogenomics Library - Multiplex” (2024).
Values joined by “and” are separate entries in the source; they are usually repeats but may differ in a detail not shown here. Equal entries are not always repeated.

System: Fibroblast
Test: Multiplex assay against human fibroblast
Format: toxicity, cell-based
Procedure, shortened: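 Phenotypes for tubulin, mitochondrial mass and membrane permeability are expressed as per cents of healthy-nucleus cells. Cells were stained live at seeding with Hoechst33342, BioTracker Green Microtubule Cytoskeleton Dye, MitoTracker Red and Annexin V Alexa Fluor 680, then imaged after compound addition on a CQ1 microscope at 37°C and 5% CO2. Machine-learning gating in CellPathfinder separated Hoechst high-intensity objects from normal cells, divided normal cells by nuclear state (healthy, pyknosed, fragmented) and divided pyknosed cells into mitotic or apoptotic.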

[1] = 12 h, 1 µM, compound concentration 1 uM
[2] = 12 h, 10 µM, compound concentration 10 uM
[3] = 24 h, 1 µM, compound concentration 1 uM
[4] = 24 h, 10 µM, compound concentration 10 uM
[5] = 48 h, 1 µM, compound concentration 1 uM
[6] = 48 h, 10 µM, compound concentration 10 uM

## CCOc1ccccc1C(=O)NCC1(N2CCN(CC)CC2)CCCCC1
[1]
  Population Apoptotic (%): 8% and 22.22%
  Population Healthy Nuclei (%): 51.46% and 68.29%
  Population Hoechst High Intensity Objects (%): 0%
  Population Membrane Permeable-Phenotype (%): 3.41% and 2.98%
  Population Mitochondria Different-Phenotype (%): 3.41% and 11.31%
  Population Mitotic Cells (%): 92% and 77.78%
  Population Normal (%): 100%
  Population Pyknosed Nuclei (%): 29.24% and 25.61%
  Population Tubulin-Different-Phenotype (%): 10.23% and 23.81%
  Total Cell Count: 171 and 246
[2]
  Population Apoptotic (%): 12.35% and 12.82%
  Population Fragmented Nuclei (%): 13.04% and 5.43%
  Population Healthy Nuclei (%): 42.93% and 73.37%
  Population Hoechst High Intensity Objects (%): 0%
  Population Membrane Permeable-Phenotype (%): 5.06% and 9.63%
  Population Mitochondria Different-Phenotype (%): 41.77% and 25.19%
  Population Mitotic Cells (%): 87.65% and 87.18%
  Population Normal (%): 100%
  Population Pyknosed Nuclei (%): 44.02% and 21.2%
  Population Tubulin-Different-Phenotype (%): 65.82% and 80.74%
  Total Cell Count: 184
[3]
  Population Apoptotic (%): 15.79% and 31.25%
  Population Fragmented Nuclei (%): 10.24% and 5.42%
  Population Healthy Nuclei (%): 66.87% and 81.25%
  Population Hoechst High Intensity Objects (%): 0%
  Population Membrane Permeable-Phenotype (%): 1.8% and 4.1%
  Population Mitochondria Different-Phenotype (%): 4.5% and 8.72%
  Population Mitotic Cells (%): 84.21% and 68.75%
  Population Normal (%): 100%
  Population Pyknosed Nuclei (%): 22.89% and 13.33%
  Population Tubulin-Different-Phenotype (%): 12.61% and 24.1%
  Total Cell Count: 166 and 240
[4]
  Population Apoptotic (%): 12.5% and 5.13%
  Population Fragmented Nuclei (%): 13.66% and 11.26%
  Population Healthy Nuclei (%): 62.93% and 71.17%
  Population Hoechst High Intensity Objects (%): 0%
  Population Membrane Permeable-Phenotype (%): 3.1% and 5.06%
  Population Mitochondria Different-Phenotype (%): 45.74% and 22.78%
  Population Mitotic Cells (%): 87.5% and 94.87%
  Population Normal (%): 100%
  Population Pyknosed Nuclei (%): 23.41% and 17.57%
  Population Tubulin-Different-Phenotype (%): 68.22% and 84.81%
  Total Cell Count: 205 and 222
[5]
  Population Apoptotic (%): 21.43% and 23.08%
  Population Fragmented Nuclei (%): 13.04% and 10.42%
  Population Healthy Nuclei (%): 79.35% and 84.17%
  Population Hoechst High Intensity Objects (%): 0%
  Population Membrane Permeable-Phenotype (%): 0.68% and 0.5%
  Population Mitotic Cells (%): 78.57% and 76.92%
  Population Normal (%): 100%
  Population Pyknosed Nuclei (%): 7.61% and 5.42%
  Population Tubulin-Different-Phenotype (%): 8.9% and 21.29%
  Total Cell Count: 184 and 240
[6]
  Population Apoptotic (%): 15.79% and 45.16%
  Population Fragmented Nuclei (%): 15.15% and 7.88%
  Population Healthy Nuclei (%): 76.62% and 79.25%
  Population Hoechst High Intensity Objects (%): 1.28% and 0%
  Population Membrane Permeable-Phenotype (%): 3.39% and 4.71%
  Population Mitochondria Different-Phenotype (%): 27.12% and 15.18%
  Population Mitotic Cells (%): 84.21% and 54.84%
  Population Normal (%): 98.72% and 100%
  Population Pyknosed Nuclei (%): 8.23% and 12.86%
  Population Tubulin-Different-Phenotype (%): 62.15% and 89.01%
  Total Cell Count: 234 and 241

## COCCNc1nc2ccc(C#CC3(O)CCCCC3)cc2n1-c1ccnc(N)n1
[1]
  Population Apoptotic (%): 15.09% and 20.51%
  Population Fragmented Nuclei (%): 19.05% and 7.25%
  Population Healthy Nuclei (%): 44.9% and 73.91%
  Population Hoechst High Intensity Objects (%): 0%
  Population Membrane Permeable-Phenotype (%): 4.55% and 1.96%
  Population Mitochondria Different-Phenotype (%): 9.09% and 12.42%
  Population Mitotic Cells (%): 84.91% and 79.49%
  Population Normal (%): 100%
  Population Pyknosed Nuclei (%): 36.05% and 18.84%
  Population Tubulin-Different-Phenotype (%): 18.18% and 27.45%
  Total Cell Count: 147 and 207
[2]
  Population Apoptotic (%): 2.5% and 7.32%
  Population Fragmented Nuclei (%): 15.71% and 12.57%
  Population Healthy Nuclei (%): 46.19% and 64%
  Population Hoechst High Intensity Objects (%): 0%
  Population Membrane Permeable-Phenotype (%): 7.22% and 1.79%
  Population Mitochondria Different-Phenotype (%): 27.84% and 21.43%
  Population Mitotic Cells (%): 97.5% and 92.68%
  Population Normal (%): 100%
  Population Pyknosed Nuclei (%): 38.1% and 23.43%
  Population Tubulin-Different-Phenotype (%): 56.7% and 54.46%
  Total Cell Count: 210 and 175
[3]
  Population Apoptotic (%): 9.76% and 17.39%
  Population Fragmented Nuclei (%): 9.09% and 9.43%
  Population Healthy Nuclei (%): 62.24% and 79.72%
  Population Hoechst High Intensity Objects (%): 0%
  Population Membrane Permeable-Phenotype (%): 3.37% and 5.33%
  Population Mitochondria Different-Phenotype (%): 11.24% and 10.06%
  Population Mitotic Cells (%): 90.24% and 82.61%
  Population Normal (%): 100%
  Population Pyknosed Nuclei (%): 28.67% and 10.85%
  Population Tubulin-Different-Phenotype (%): 19.1% and 25.44%
  Total Cell Count: 143 and 212
[4]
  Population Apoptotic (%): 12.33% and 20.59%
  Population Fragmented Nuclei (%): 14.35% and 10.86%
  Population Healthy Nuclei (%): 51.85% and 69.71%
  Population Hoechst High Intensity Objects (%): 0%
  Population Membrane Permeable-Phenotype (%): 3.57% and 1.64%
  Population Mitochondria Different-Phenotype (%): 25% and 18.03%
  Population Mitotic Cells (%): 87.67% and 79.41%
  Population Normal (%): 100%
  Population Pyknosed Nuclei (%): 33.8% and 19.43%
  Population Tubulin-Different-Phenotype (%): 66.96% and 65.57%
  Total Cell Count: 216 and 175
[5]
  Population Apoptotic (%): 22.22% and 37.5%
  Population Fragmented Nuclei (%): 10.74% and 6.49%
  Population Healthy Nuclei (%): 77.18% and 86.58%
  Population Hoechst High Intensity Objects (%): 0%
  Population Membrane Permeable-Phenotype (%): 1.74% and 2.5%
  Population Mitotic Cells (%): 77.78% and 62.5%
  Population Normal (%): 100%
  Population Pyknosed Nuclei (%): 12.08% and 6.93%
  Population Tubulin-Different-Phenotype (%): 10.43% and 26.5%
  Total Cell Count: 149 and 231
[6]
  Population Apoptotic (%): 11.43% and 24%
  Population Fragmented Nuclei (%): 12.66% and 9.66%
  Population Healthy Nuclei (%): 72.57% and 76.14%
  Population Hoechst High Intensity Objects (%): 0%
  Population Membrane Permeable-Phenotype (%): 2.91% and 5.97%
  Population Mitochondria Different-Phenotype (%): 18.02% and 10.45%
  Population Mitotic Cells (%): 88.57% and 76%
  Population Normal (%): 100%
  Population Pyknosed Nuclei (%): 14.77% and 14.2%
  Population Tubulin-Different-Phenotype (%): 42.44% and 58.96%
  Total Cell Count: 237 and 176
